Experimental findings from BindingDB's records for doi:10.1021/jm9708588 (National University of Singapore, 1998) are described below.

Chain of Muscarinic acetylcholine receptor M3 (P08483 whole entry): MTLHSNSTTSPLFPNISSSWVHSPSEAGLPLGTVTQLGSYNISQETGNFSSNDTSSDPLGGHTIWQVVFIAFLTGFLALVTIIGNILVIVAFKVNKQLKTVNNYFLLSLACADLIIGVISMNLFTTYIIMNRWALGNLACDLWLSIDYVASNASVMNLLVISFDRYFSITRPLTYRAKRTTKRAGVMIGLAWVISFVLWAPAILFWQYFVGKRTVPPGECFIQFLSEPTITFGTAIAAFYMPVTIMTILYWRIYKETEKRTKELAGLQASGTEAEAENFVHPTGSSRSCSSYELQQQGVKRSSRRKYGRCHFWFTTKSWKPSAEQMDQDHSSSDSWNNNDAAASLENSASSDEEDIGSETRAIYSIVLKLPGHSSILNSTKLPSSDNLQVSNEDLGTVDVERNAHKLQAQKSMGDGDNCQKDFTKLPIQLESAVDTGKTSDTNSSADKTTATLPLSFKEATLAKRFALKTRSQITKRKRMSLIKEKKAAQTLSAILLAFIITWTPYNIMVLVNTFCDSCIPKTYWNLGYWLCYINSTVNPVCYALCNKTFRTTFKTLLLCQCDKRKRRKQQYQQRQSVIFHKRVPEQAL

Target in the first experiment: not listed separately
In words: The compound was evaluated for its ability to inhibit [3H]NMS binding to Muscarinic acetylcholine receptor in heart.
Compound `CCC#CCON=C1CC2CCC(C1)N2C` gave a Ki of 63.1 µM.

A further experiment concerns the target Muscarinic acetylcholine receptor M3 (Rattus norvegicus, UniProt P08483). In words: Binding affinity to Muscarinic acetylcholine receptor M3 by measuring its ability to displace [3H]N-methylscopolamine binding in rat submandibulary gland. The essentials: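 Rat submandibulary gland membranes prepared in Na+/Mg2+ HEPES buffer pH 7.4. Nonspecific binding defined with 1 μM (±)-QNB. Pellet obtained by centrifugation and counted by scintillation. Triplicate determinations. Ki derived from IC50 by Cheng–Prusoff.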
`C[N+](C)(C)CC#CCOC(=O)Nc1cccc(Cl)c1` [McN-A-343] displayed a Ki of 2.51 µM. This lies in the single-digit micromolar range.

The target of the next experiment is T1, Muscarinic acetylcholine receptor M1 (Rattus norvegicus, UniProt P08482).
T1 sequence (P08482 whole entry): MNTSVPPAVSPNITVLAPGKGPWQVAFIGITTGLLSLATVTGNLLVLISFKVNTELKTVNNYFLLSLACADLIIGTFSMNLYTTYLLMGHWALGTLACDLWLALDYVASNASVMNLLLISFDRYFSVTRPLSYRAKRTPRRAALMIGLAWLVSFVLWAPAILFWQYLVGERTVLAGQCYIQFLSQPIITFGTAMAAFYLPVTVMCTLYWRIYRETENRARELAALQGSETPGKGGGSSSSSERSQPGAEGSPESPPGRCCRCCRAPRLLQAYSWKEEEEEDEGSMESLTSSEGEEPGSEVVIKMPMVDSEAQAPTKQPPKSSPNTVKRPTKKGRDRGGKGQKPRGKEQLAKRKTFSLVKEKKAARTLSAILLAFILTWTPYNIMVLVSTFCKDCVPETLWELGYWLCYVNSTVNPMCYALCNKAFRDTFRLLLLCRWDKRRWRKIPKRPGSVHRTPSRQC
In words: Binding affinity to Muscarinic acetylcholine receptor M1 by measuring its ability to displace [3H]pirenzepine from rat cerebral cortex.
Regarding `C#CCCCON=C1CC2CCC(C1)N2C`, the affinity corresponds to a Ki of 0.63 µM. Still for that read-out and setting: for `CCC#CCON=C1CC2CCC(C1)N2C` the value was 5.01 µM; for `C#CC(C)ON=C1CCN(C)CC1` (stereo unspecified), 5.01 µM; for `CON=C1CC2CCC(C1)N2C`, 999 µM. Take `C#CCCON=C1CC2CCC(C1)N2C`: the affinity corresponds to a Ki of 1.58 µM.

`CCC#CCON=C1CCN(C)CC1` had a Ki of 3.98 µM. With `C#CCCON=C1CCN(C)CC1`, the affinity corresponds to a Ki of 1.58 µM. The same measure, in the same setting: for `O=C1CCCN1CC#CCN1CCCC1` [1-[4-(2-oxo-pyrrolidin-1-yl)-but-2-ynyl]-pyrrolidinium] the value was 0.63 µM.

Consider `C#CCON=C1CC2CCC(C1)N2C`, for which the Ki worked out at 1.25 µM.

As to `C#CCON=C1CCN(C)CC1`, the Ki stood at 50.1 µM. For `CC#CCON=C1CCN(C)CC1`, the Ki was determined as 3.98 µM. This Ki lies about 13-fold lower than the previous one.

`C#CCCCON=C1CCN(C)CC1` came in with an inhibitory constant (Ki) of 7.94 µM. `C#CC(CC)ON=C1CCN(C)CC1` (stereo unspecified) showed a Ki of 6.3 µM. With `C#CC(CC)ON=C1CC2CCC(C1)N2C` (stereo unspecified), the affinity corresponds to a Ki of 0.316 µM. This Ki is about 20-fold lower than that of the compound before. Turning to `C[N+](C)(C)CC#CCOC(=O)Nc1cccc(Cl)c1` [McN-A-343], affinity was put at a Ki of 5.01 µM. This Ki is about 16-fold higher than that of the compound before. The compound `CN1C2CCC1CC(=NO)C2` gave a Ki of 501 µM. The compound `C#CCC(C)ON=C1CCN(C)CC1` (stereo unspecified) registered a Ki of 3.16 µM.

The compound `CN1CCC(=NO)CC1` gave a Ki of 501 µM.

`CC#CCCON=C1CC2CCC(C1)N2C` returned a Ki of 0.794 µM. As to `C#CCC(C)ON=C1CC2CCC(C1)N2C` (stereo unspecified), the affinity corresponds to a Ki of 0.1 µM. The same measure, in the same setting: to `CC#CCON=C1CC2CCC(C1)N2C` belongs 0.501 µM. Compound `CON=C1CCN(C)CC1` yielded a Ki of 50.1 µM. Same read-out and setting: to `CC#CCCON=C1CCN(C)CC1` belongs 1.99 µM; to `C#CC(C)ON=C1CC2CCC(C1)N2C` (stereo unspecified), 9.99 µM.
